Measurements published in ChEMBL document CHEMBL1149554, “Dual bioactivity of resveratrol fatty alcohols: differentiation of neural stem cells and modulation of neuroinflammation” (2007).

Experiments:
Neuron [1] = experiment: Neuronal differentiation activity assessed as increase in number of neurons at 0.1 uM in relative to control; type: functional, Homo sapiens
Outline: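 Neurospheres (undifferentiated aggregates containing 5–10% neural stem cells, raised with EGF and bFGF) were treated with compound and scored for differentiation into neurons. The % of neurons was compared with ethanol vehicle control, or divided by the % of neurons obtained with retinoic acid treatment. Neuron morphology was also rated qualitatively. Each compound was tested in at least three independent experiments.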

Neuron [2] = experiment: Neuronal differentiation activity assessed as increase in number of neurons at 0.1 uM in relative to 5 uM retinoic acid
[3] = Inhibition of LPS-stimulated nitric oxide production in mouse MMGT12 cells after 48 hrs; type: functional; design: scale not given: the % may be the effect or the level left
Outline: (§1)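 Mouse MMGT-12 microglial cells stimulated with LPS in the presence or absence of test compound at several concentrations. Supernatants were collected, and accumulated NO was measured at 48 h by the Griess method and secreted TNF-α at 24 h by ELISA. Data are expressed as % of the LPS-only control, as mean ± SEM of three independent experiments.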

[4] = Inhibition of LPS-stimulated TNFalpha production in mouse MMGT12 cells after 24 hrs by ELISA; type: functional; design: scale not given: the % may be the effect or the level left; outline: as §1

Compound | Activity (Neuron [1]) | Activity (Neuron [2]) | Activity [3] | Activity [4]
COc1ccc(/C=C/c2cc(OC)c(CCCCCCCCCCCCO)c(OC)c2)cc1 | 188% | – | – | –
COc1ccc(/C=C/c2cc(OC)c(CCCCCCCCCCCCCCO)c(OC)c2)cc1 | 135% | – | – | –
OCCCCCCCCCCc1c(O)cc(/C=C/c2ccc(O)cc2)cc1O | 108% | 0.53 | – | –
OCCCCCCCCCCCCCCc1c(O)cc(/C=C/c2ccc(O)cc2)cc1O | 160% | – | – | –
CCCCCCCCCCCCc1c(O)cc(/C=C/c2ccc(O)cc2)cc1O | 106% | 0.52 | – | –
COc1ccc(/C=C/c2cc(OC)c(CCCCCCCCCCO)c(OC)c2)cc1 | 147% | – | – | –
COc1ccc(/C=C/c2cc(OC)c(CCCCCCCCCCCCCCCCO)c(OC)c2)cc1 | 107% | 0.53 | – | –
OCCCCCCCCCCCCc1c(O)cc(/C=C/c2ccc(O)cc2)cc1O | 263% | – | 50% | 30%
Oc1ccc(/C=C/c2cc(O)cc(O)c2)cc1 [RESVERATROL] | 105% | 0.52 | – | –
CC1=C(/C=C/C(C)=C/C=C/C(C)=C/C(=O)O)C(C)(C)CCC1 [TRETINOIN] | 203% | – | – | –
